# In ChEMBL document CHEMBL4765486, “Novel Nonsecosteroidal Vitamin D Receptor Modulator Combined with Gemcitabine Enhances Pancreatic Cancer Therapy through Remodeling of the Tumor Microenvironment” (J Med Chem, 2021):
# Activity calls are given as the source filed them.
# Tests used:
# [1] = molecular target: T1, Vitamin D3 receptor (Homo sapiens) (UniProt P11473); test: Binding affinity to VDR (unknown origin) at 1 uM by fluorescence polarization assay relative to calcipotriol
# T1 sequence (whole entry): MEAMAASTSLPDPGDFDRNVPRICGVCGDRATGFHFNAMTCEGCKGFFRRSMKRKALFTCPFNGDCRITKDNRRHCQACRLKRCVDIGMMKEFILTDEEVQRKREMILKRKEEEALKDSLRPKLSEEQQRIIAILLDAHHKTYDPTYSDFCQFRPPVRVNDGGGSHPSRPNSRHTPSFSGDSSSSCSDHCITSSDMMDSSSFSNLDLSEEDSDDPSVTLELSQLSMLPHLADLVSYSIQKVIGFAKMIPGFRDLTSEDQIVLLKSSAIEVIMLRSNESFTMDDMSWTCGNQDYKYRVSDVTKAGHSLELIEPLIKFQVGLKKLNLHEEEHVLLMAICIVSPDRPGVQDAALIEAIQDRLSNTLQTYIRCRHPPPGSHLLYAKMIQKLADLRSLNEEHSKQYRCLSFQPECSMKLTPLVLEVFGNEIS
# Outline: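 PolarScreen VDR competitor fluorescence polarization assay with compounds at 1 μM in triplicate. Read-out used 535 nm excitation and 590 nm emission filters.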
# [2] = Cytotoxicity against rat LTC-14 cells assessed as reduction in cell proliferation incubated for 24 hrs by MTT assay; format: cell-based; conditions: LTC-14, 24 h
# [3] = system: LTC-14; test: Inhibition of rat LTC-14 cell activation assessed decrease in TGF-beta1 induced Colla1 mRNA expression at 0.5 uM incubated for 24 hrs by q-PCR analysis; format: functional
# Outline: (§1)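 Immortalized rat PSC line LTC-14, about 1×10^5 cells per well, was grown 24 h at 37 °C in 5% CO2. Cells then received compound (0.5 μM) plus TGF-β1 for 24 h; TGF-β1 is stated as 0.5 ng/mL in the text and 5 ng/mL in the methods. Col1a1 and Acta2 mRNA were measured by RT-qPCR. Mean ± SD versus TGF-β1 alone.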
# [4] = system: LTC-14; test: Inhibition of rat LTC-14 cells activation assessed decrease in TGF-beta1 induced Acta2 mRNA expression at 0.5 uM incubated for 24 hrs by q-PCR analysis; format: functional, cell-based; outline: as §1
# [5] = system: LTC-14; test: Inhibition of rat LTC-14 cells activation assessed decrease in TGF-beta1 induced collagen 1 protein expression at 0.5 uM incubated for 24 hrs by Western blot analysis; format: functional, cell-based
# Outline: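 LTC-14 cells were treated for 24 h with compound (0.5 μM) plus TGF-β1 (0.5 ng/mL in the text, 5 ng/mL in the methods). Lysates were run on 10% SDS-PAGE, transferred to PVDF and probed with rabbit anti-collagen I, with β-actin as reference. Bands were quantified by densitometry versus TGF-β1 alone.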
# [6] = system: LTC-14; test: Inhibition of rat LTC-14 cells interaction with DSL-6A/C1 cells in conditioned media assessed as inhibition of PDGF-A protein expression at 0.5 uM measured after 24 hrs by Western blot analysis; format: functional, cell-based
# Outline: (§2)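 LTC-14 cells were treated for 24 h with DSL-6A/C1 conditioned medium plus compound (0.5 μM). Proteins were separated on 10% SDS-PAGE, transferred to PVDF and probed with rabbit anti-PDGF-A or anti-POSTN, with β-actin as loading reference.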
# [7] = system: LTC-14; test: Inhibition of rat LTC-14 cells interaction with DSL-6A/C1 cells in conditioned media assessed as inhibition of POSTN protein expression at 0.5 uM measured after 24 hrs by Western blot analysis; format: functional, cell-based; outline: as §2
# [8] = system: LTC-14; test: Inhibition of rat LTC-14 cells activation assessed as inhibition of PDGFA mRNA expression at 0.5 uM treated under conditioned media of DSL-6A/C1 cells for 24 hrs by q-PCR analysis; format: functional, cell-based
# Outline: (§3)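 LTC-14 PSCs were exposed for 24 h to conditioned medium from rat DSL-6A/C1 cancer cells containing compound at 0.5 μM. Pdgfa, Pdgfb, Fgf2, Hgf and Periodin mRNA were quantified by RT-qPCR. Three repeats, mean ± SD versus CM alone.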
# [9] = system: LTC-14; test: Inhibition of rat LTC-14 cells activation assessed as inhibition of PDGFB mRNA expression at 0.5 uM treated under conditioned media of DSL-6A/C1 cells for 24 hrs by q-PCR analysis; format: functional, cell-based; outline: as §3
# [10] = system: LTC-14; test: Inhibition of rat LTC-14 cells activation assessed as inhibition of Fgf mRNA expression at 0.5 uM treated under conditioned media of DSL-6A/C1 cells for 24 hrs by q-PCR analysis; format: functional, cell-based; outline: as §3
# [11] = system: LTC-14; test: Inhibition of rat LTC-14 cells activation assessed as inhibition of Hgf mRNA expression at 0.5 uM treated under conditioned media of DSL-6A/C1 cells for 24 hrs by q-PCR analysis; format: functional, cell-based; outline: as §3
# [12] = system: LTC-14; test: Inhibition of rat LTC-14 cells activation assessed as inhibition of Periodin-mRNA expression at 0.5 uM treated under conditioned media of DSL-6A/C1 cells for 24 hrs by q-PCR analysis; format: functional, cell-based; outline: as §3
# [13] = Cytotoxicity against rat DSL-6A/C1 cells assessed as reduction in cell proliferation at 0.5 uM incubated for 24 hrs by MTT assay; format: cell-based; conditions: dsl-6a/c1, 24 h
# [14] = molecular target: T2, Vitamin D3 receptor (Homo sapiens, UniProt P11473); test: Binding affinity to VDR (unknown origin) by fluorescence polarization assay
# T2 sequence (P11473 whole entry): T1 sequence (whole entry)
# Outline: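 Competitive VDR binding was measured by PolarScreen fluorescence polarization, in triplicate.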
# [15] = system: DSL-6A/C1; test: Antiproliferative activity against rat DSL-6A/C1 cells assessed as reduction in cell viability at 0.5 uM incubated for 24 hrs compound treated LTC-14-CM cells by MTT assay; format: functional, cell-based
# Outline: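 LTC-14 PSCs were pretreated with compound for 24 h. Their collected supernatant was used to culture DSL-6A/C1 cells, and proliferation was read by MTT: 4 h incubation with MTT (5 mg/mL stock), absorbance at 570 nm. Run in triplicate, compared with untreated PSC-CM.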
# [16] = system: DSL-6A/C1; test: Antiproliferative activity against rat DSL-6A/C1 cells assessed as reduction in cell viability at 0.5 uM treated with conditioned media of LTC-14 cells for 24 hrs by MTT assay; format: functional, cell-based
# Outline: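 Rat pancreatic cancer DSL-6A/C1 cells were cultured in supernatant from LTC-14 PSCs (PSC-CM) with compound added at 0.5 μM for 24 h. Viability was then read by MTT: 4 h incubation with MTT (5 mg/mL stock), absorbance at 570 nm. Run in triplicate, compared with PSC-CM alone.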
# [17] = system: LTC-14; test: Inhibition of rat LTC-14 cells activation assessed as reduction in ECM deposition resulting in doxorubicin accumulation in PSC spheres pretreated with compounds followed by doxorubicin addition by laser confocal microscopy analysis; format: functional, cell-based
# Outline: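 LTC-14 cells were grown in 3D culture to form PSC spheres and treated with compounds. Fluorescent doxorubicin was then added, and its penetration into the spheres was imaged by laser confocal microscopy. Three repeats, versus untreated control.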
# [18] = molecular target: T1, Vitamin D3 receptor (Homo sapiens); test: Agonist activity at VDR (unknown origin) expressed in HEK293 cells co-transfected with pGL4.27-SPP3-Luc and CMV-hRXRalpha and pCMX-Renilla plasmids after 24 hrs by dual luciferase reporter gene assay; format: cell-based; conditions: filed as agonist, dose 0.0001-1 µM
# Outline: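 HEK293 cells in 48-well plates were transfected per well with 40 ng TK-Spp×3-LUC reporter, 20 ng pCMX-Renilla, 30 ng pENTER-CMV-hRXRα and 100 ng pCMX-VDR using Lipofectamine 2000. Compounds were added 8 h post-transfection, and dual-luciferase activity was read 24 h later. Firefly signal was normalised to Renilla. The experiment was run three times.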
# [19] = system: DSL-6A/C1; test: Potentiation of gemcitabine-induced antitumor activity against luciferase-tagged rat DSL-6A/C1 cells and GFP-tagged LTC-14 cells co-inoculated in orthotropic xenograft BALB/c nude mouse model of pancreatic cancer assessed as reduction in tumor volume at 500 ug/kg, ip administered once every 3 days for 12 days coadministered with gemcitabine at 100 mg/kg and measured after 3 days post last dose by IVIS optical imaging analysis; format: functional, organism-based; conditions: dose 500.0 µg/kg, time 12.0 day
# Outline: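 DSL-6A/C1-luci and LTC-14-GFP cells were co-inoculated orthotopically into the pancreas of nude mice, n=5 per group. Treatment began 7 days after grafting (methods) or 14 days (text). Gemcitabine 100 mg/kg ip every 3 days, alone or with compound 500 μg/kg or calcipotriol 60 μg/kg in ethanol/polyoxyethylene castor oil/saline (1:1:18), for 12 days. Tumour growth was followed by bioluminescence imaging.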
# [20] = system: Mus musculus; test: Inhibition of GFP-tagged rat LTC-14 cells activation in BALB/c nude mouse xenografted along with luciferase-tagged DSL-6A/C1-Luc cells assessed as reduction in alpha-smooth muscle actin expression in tumor at 500 ug/kg, ip administered once every 3 days for 12 days coadministered with gemcitabine at 100 mg/kg by DAPI staining based laser confocal scanning microscopy; format: functional, organism-based; conditions: dose 500.0 µg/kg, time 12.0 day
# Outline: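 Tumours were taken from orthotopic co-inoculated nude mice given gemcitabine 100 mg/kg plus compound (500 μg/kg) or calcipotriol (60 μg/kg) ip for 12 days. Sections were fixed in 4% PFA, permeabilised with 0.5% Triton X-100 and blocked in 5% BSA. They were incubated with anti-α-SMA overnight at 4 °C, then an Alexa Fluor 594 secondary for 1 h at 37 °C, DAPI-counterstained and imaged by confocal microscopy.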
SMILES,RBA ([1]; filed as agonist) [%],IC50 [2] [µM],inhibition [3],inhibition [4],inhibition [5],inhibition [8],inhibition [9],inhibition [10],inhibition [11],inhibition [12],Activity [13],RBA [1],other results
CCn1c(C(=O)NCCN2CCN(C)CC2)ccc1C(CC)(CC)c1ccc(OCCC(C)(C)O)c(C)c1,68,> 10,Active,Active,Active,Active,Active,Active,Active,Active,Non-Toxic,–,inhibition [6]: Active; inhibition [7]: Active
CCN(CC)CCNC(=O)c1ccc(C(CC)(CC)c2ccc(OCCC(C)(C)O)c(C)c2)n1CC,–,> 10,Active,Active,Active,Active,Active,Active,Active,Active,Non-Toxic,36%,–
CCN(CC)CCCNC(=O)c1ccc(C(CC)(CC)c2ccc(OCCC(C)(C)O)c(C)c2)n1CC,85,> 10,Active,Active,Active,Active,Active,Active,Active,Active,Non-Toxic,–,inhibition [6]: Active; inhibition [7]: Active; IC50 [14]: 0.0925 µM; Activity [15]: Active; Activity [16]: inactive; inhibition [17]: Active; Activity [18]: Dose-dependent effect; TGI [19]: Active; inhibition [20]: Active
CCn1c(C(=O)NCCN2CCCCC2)ccc1C(CC)(CC)c1ccc(OCCC(C)(C)O)c(C)c1,–,> 10,Active,Active,Active,Active,Active,Active,Active,Active,Non-Toxic,24%,–
CCn1cc(C(CC)(CC)c2ccc(OCC(C)O)c(C)c2)cc1C(=O)NCCN1CCCCC1 (stereo unspecified),–,> 10,Active,Active,Active,Active,Active,Active,Active,Active,Non-Toxic,inactive,–
CCN(CC)CCCNC(=O)c1cc(C(CC)(CC)c2ccc(OCCCCC(O)(CC)CC)c(C)c2)cn1CC,–,> 10,Active,Active,Active,–,–,–,–,–,–,27%,–
CCN(CC)CCNC(=O)c1cc(C(CC)(CC)c2ccc(OCCCC(O)(CC)CC)c(C)c2)cn1CC,–,> 10,Active,Active,Active,–,–,–,–,–,–,31%,–
CCN(CC)CCCNC(=O)c1ccc(C(CC)(CC)c2ccc(OCCCC(O)(CC)CC)c(C)c2)n1CC,–,> 10,Active,Active,Active,–,–,–,–,–,–,23%,–
CCN(CC)CCNC(=O)c1ccc(C(CC)(CC)c2ccc(OCCCCC(O)(CC)CC)c(C)c2)n1CC,71,> 10,Active,Active,Active,–,–,–,–,–,–,–,–
CCN(CC)CCNC(=O)c1cc(C(CC)(CC)c2ccc(OCC(C)O)c(C)c2)cn1CC (stereo unspecified),–,> 10,Active,Active,Active,–,–,–,–,–,–,inactive,–
CCN(CC)CCCNC(=O)c1ccc(C(CC)(CC)c2ccc(OCC(O)c3ccccc3)c(C)c2)n1CC (stereo unspecified),75,> 10,Active,Active,Active,–,–,–,–,–,–,–,–
CCn1cc(C(CC)(CC)c2ccc(OCC(C)O)c(C)c2)cc1C(=O)NCCCN(CCO)CCO (stereo unspecified),70,> 10,Active,Active,Active,–,–,–,–,–,–,–,–
